Source: ChEMBL document CHEMBL2046351, “Discovery of cyclic sulfone hydroxyethylamines as potent and selective β-site APP-cleaving enzyme 1 (BACE1) inhibitors: structure-based design and in vivo reduction of amyloid β-peptides” (J Med Chem, 2012)

Assays:
[1] = biological target: Cathepsin D (Homo sapiens, UniProt P07339); test: Inhibition of human recombinant CatD using Mca-GKPILFFRLK(DNP)-dR-NH2 as substrate after 1 hr by fluorescence analysis
[2] = tested on: MDR1 (human); test: Apparent permeability across MDCK cells expressing human MDR1 at 5 uM after 2 hrs by LC-MS analysis; type: ADME, cell-based, Canis lupus familiaris; details: dog
Outline: (§1)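 MDCK cells retrovirally transduced with human MDR1, seeded on transwells ≥3 days; bidirectional transport at 5 μM, 2 h, 37 °C, LC/MS quantitation. Papp = (dQ/dt)/(A·C0), A 0.11 cm2; ER = Papp B>A / Papp A>B. Means of at least three experiments.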

[3] = tested on: MDR1 (human); test: Efflux ratio of permeability from basolateral to apical over apical to basolateral side of MDCK cells expressing human MDR1 at 5 uM after 2 hrs by LC/MS analysis; type: ADME, cell-based, Canis lupus familiaris; details: dog; outline: as §1
[4] = biological target: Cytochrome P450 3A4 (Homo sapiens, UniProt P08684); test: Inhibition of CYP3A4; type: ADME
Sequence of Cytochrome P450 3A4 (P08684 whole entry): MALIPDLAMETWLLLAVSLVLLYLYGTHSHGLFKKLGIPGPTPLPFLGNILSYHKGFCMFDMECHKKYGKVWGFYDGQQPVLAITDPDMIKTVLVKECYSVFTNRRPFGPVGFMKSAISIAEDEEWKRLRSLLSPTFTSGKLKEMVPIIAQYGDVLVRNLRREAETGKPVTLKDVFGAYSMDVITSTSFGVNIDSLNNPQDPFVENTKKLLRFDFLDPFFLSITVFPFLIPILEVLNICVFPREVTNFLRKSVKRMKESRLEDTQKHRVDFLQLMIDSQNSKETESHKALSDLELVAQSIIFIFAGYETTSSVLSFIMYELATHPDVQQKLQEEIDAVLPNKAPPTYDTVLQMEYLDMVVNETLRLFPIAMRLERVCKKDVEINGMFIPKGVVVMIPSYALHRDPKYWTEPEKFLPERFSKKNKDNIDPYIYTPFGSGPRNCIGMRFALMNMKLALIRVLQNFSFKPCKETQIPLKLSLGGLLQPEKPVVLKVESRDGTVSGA

[5] = biological target: Beta-secretase 1 (Homo sapiens, UniProt P56817)
Sequence of Beta-secretase 1 (P56817 whole entry): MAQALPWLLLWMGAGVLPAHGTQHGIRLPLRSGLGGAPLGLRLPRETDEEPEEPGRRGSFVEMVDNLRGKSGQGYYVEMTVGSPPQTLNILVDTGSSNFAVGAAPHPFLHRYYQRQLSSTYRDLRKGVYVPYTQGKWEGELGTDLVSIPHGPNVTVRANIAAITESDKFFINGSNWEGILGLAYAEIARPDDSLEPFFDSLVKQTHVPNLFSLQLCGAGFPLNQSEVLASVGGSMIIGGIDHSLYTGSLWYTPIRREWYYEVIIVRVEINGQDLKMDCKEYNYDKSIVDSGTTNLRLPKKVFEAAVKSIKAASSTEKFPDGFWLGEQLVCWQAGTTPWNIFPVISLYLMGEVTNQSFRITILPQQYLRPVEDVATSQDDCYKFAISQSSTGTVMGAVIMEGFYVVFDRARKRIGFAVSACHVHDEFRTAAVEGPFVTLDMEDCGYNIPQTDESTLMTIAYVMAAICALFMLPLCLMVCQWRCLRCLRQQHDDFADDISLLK

Sequence of Cathepsin D (P07339 65-162 limits assumed): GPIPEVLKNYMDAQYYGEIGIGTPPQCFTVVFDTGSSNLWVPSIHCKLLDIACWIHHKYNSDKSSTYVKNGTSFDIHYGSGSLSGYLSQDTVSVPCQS
Sequence of Cathepsin D (P07339 169-412 limits assumed): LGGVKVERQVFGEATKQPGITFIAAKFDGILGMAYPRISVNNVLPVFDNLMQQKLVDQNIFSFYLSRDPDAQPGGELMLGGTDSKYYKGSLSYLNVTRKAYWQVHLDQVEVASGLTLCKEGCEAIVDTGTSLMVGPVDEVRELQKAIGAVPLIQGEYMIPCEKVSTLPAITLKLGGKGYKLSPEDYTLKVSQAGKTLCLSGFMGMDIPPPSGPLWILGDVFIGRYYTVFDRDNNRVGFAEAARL

Row | IC50 [1] | Papp at 2 h, 5 µM [2] | efflux ratio at 2 h, 5 µM [3] | IC50 [4] | IC50 [5] | SMILES
1 | 0.6 µM | 12 ×10⁻⁶ cm/s | 35 | 0.8 µM | 0.002 µM | CC(C)(CO)c1cccc(CN[C@H]2CS(=O)(=O)C[C@@H](Cc3cc(F)c(N)c(OC(C(F)(F)F)C(F)(F)F)c3)[C@@H]2O)c1
2 | 3.75 µM | 23 ×10⁻⁶ cm/s | 11 | – | 1.45 µM | CC(C)(C)c1cccc(CN[C@H]2CS(=O)(=O)C[C@@H](Cc3ccc4[nH]ncc4c3)[C@@H]2O)c1 (racemic)
3 | 2 µM | 26 ×10⁻⁶ cm/s | 16 | – | 0.043 µM | CC(C)(C)c1cccc(CN[C@H]2CS(=O)(=O)C[C@@H](Cc3cc(F)c(N)c(OCCF)c3)[C@@H]2O)c1
4 | 2.22 µM | 7 ×10⁻⁶ cm/s | 3 | – | 0.056 µM | CCCOc1cc(CC2CS(=O)(=O)CC(NCc3cccc(C(C)(C)C)c3)[C@H]2O)cc(F)c1N (single isomer, unassigned)
5 | 1.39 µM | 7 ×10⁻⁶ cm/s | 2 | – | 0.13 µM | CCCc1cc(C[C@@H]2CS(=O)(=O)C[C@H](NCc3cccc(C(C)(C)C)c3)[C@H]2O)cc(F)c1N
6 | 0.39 µM | 6 ×10⁻⁶ cm/s | 3 | – | 0.011 µM | CC(C)(C)c1cccc(CN[C@H]2CS(=O)(=O)C[C@@H](Cc3cc(F)c(N)c(OC4CCC4)c3)[C@@H]2O)c1
7 | 1.22 µM | 6 ×10⁻⁶ cm/s | 8 | – | – | CC(C)(C)c1cccc(CN[C@H]2CS(=O)(=O)C[C@@H](Cc3ccc4[nH]cc(CC(F)F)c4c3)[C@@H]2O)c1 (racemic)
8 | 3.07 µM | 38 ×10⁻⁶ cm/s | 17 | 0.4 µM | 0.068 µM | CC(C)(C)c1ccnc(CN[C@H]2CS(=O)(=O)C[C@@H](Cc3cc(F)c(N)c(OC(C(F)(F)F)C(F)(F)F)c3)[C@@H]2O)c1
9 | 0.48 µM | 10 ×10⁻⁶ cm/s | 5 | – | 0.003 µM | C[C@@H](Oc1cc(C[C@@H]2CS(=O)(=O)C[C@H](NCc3cccc(C(C)(C)C)c3)[C@H]2O)cc(F)c1N)C(F)(F)F
10 | 2.4 µM | 12 ×10⁻⁶ cm/s | 4 | – | 0.075 µM | CC(C)(C)c1cccc(CN[C@H]2CS(=O)(=O)C[C@@H](Cc3cc(F)c(N)c(OCCC(F)(F)F)c3)[C@@H]2O)c1
11 | 0.29 µM | 2 ×10⁻⁶ cm/s | 1 | – | 0.67 µM | CCCOc1cccc(C[C@@H]2CS(=O)(=O)C[C@H](NCc3cccc(C(C)(C)C)c3)[C@H]2O)c1 (relative stereo)
12 | > 10 µM | 17.4 ×10⁻⁶ cm/s | 16 | – | 1.62 µM | CC(C)(C)c1cccc(CN[C@H]2CS(=O)(=O)C[C@@H](Cc3ccc(N)nc3)[C@@H]2O)c1 (racemic)
13 | 2 µM | 23 ×10⁻⁶ cm/s | 2 | – | 0.87 µM | CCc1cc(C[C@@H]2CS(=O)(=O)C[C@H](NCc3cccc(C(C)(C)C)c3)[C@H]2O)cc(F)c1N
14 | 0.51 µM | 20 ×10⁻⁶ cm/s | 8 | 0.4 µM | 0.007 µM | CC(C)(C)Cc1cc(CN[C@H]2CS(=O)(=O)C[C@@H](Cc3cc(F)c(N)c(OC(C(F)(F)F)C(F)(F)F)c3)[C@@H]2O)no1
15 | > 10 µM | 13 ×10⁻⁶ cm/s | – | – | – | CCc1cc(C[C@@H]2CS(=O)(=O)C[C@H](NCc3cccc(C(C)(C)C)c3)[C@H]2O)cc(F)c1NC(=O)CN(C)C
16 | 3.98 µM | 25 ×10⁻⁶ cm/s | – | – | – | COCCOc1cc(C[C@@H]2CS(=O)(=O)C[C@H](NCc3cccc(C(C)(C)C)c3)[C@H]2O)cc(F)c1N
17 | 1.23 µM | 8 ×10⁻⁶ cm/s | – | – | – | CCOC[C@H](Oc1cc(C[C@@H]2CS(=O)(=O)C[C@H](NCc3cccc(C(C)(C)C)c3)[C@H]2O)cc(F)c1N)C(F)(F)F
18 | 2.22 µM | 14 ×10⁻⁶ cm/s | 3 | – | 0.043 µM | CC(C)Oc1cc(C[C@@H]2CS(=O)(=O)C[C@H](NCc3cccc(C(C)(C)C)c3)[C@H]2O)cc(F)c1N
19 | 0.54 µM | 14 ×10⁻⁶ cm/s | 27 | – | 0.12 µM | CC(C)(C)c1cccc(CN[C@H]2CS(=O)(=O)C[C@@H](Cc3cc(O)c(N)c(F)c3)[C@@H]2O)c1
20 | > 10 µM | 6 ×10⁻⁶ cm/s | – | – | – | CN(C)CC(=O)Nc1ccc(C[C@@H]2CS(=O)(=O)C[C@H](NCc3cccc(C(C)(C)C)c3)[C@H]2O)cc1F
21 | 2.48 µM | – | – | – | 0.2 µM | CCc1c[nH]c2ccc(C[C@@H]3CS(=O)(=O)C[C@H](NCc4cccc(C(C)(C)C)c4)[C@H]3O)cc12 (racemic)
22 | 0.25 µM | 12 ×10⁻⁶ cm/s | – | – | – | COCCOC[C@@H](Oc1cc(C[C@@H]2CS(=O)(=O)C[C@H](NCc3cccc(C(C)(C)C)c3)[C@H]2O)cc(F)c1N)C(F)(F)F

Row | IC50 [1] | Papp at 2 h, 5 µM [2] | efflux ratio at 2 h, 5 µM [3] | IC50 [4] | IC50 [5] | SMILES
23 | 1.51 µM | 21 ×10⁻⁶ cm/s | – | 0.7 µM | – | CC1(C)OCc2ccc(CN[C@H]3CS(=O)(=O)C[C@@H](Cc4cc(F)c(N)c(OC(C(F)(F)F)C(F)(F)F)c4)[C@@H]3O)cc21
24 | 0.6 µM | 20 ×10⁻⁶ cm/s | 17 | – | 0.028 µM | CC(C)(C)c1cccc(CN[C@H]2CS(=O)(=O)C[C@@H](Cc3cc(F)c(N)c(-c4cc[nH]n4)c3)[C@@H]2O)c1 (racemic)
25 | 7.99 µM | 15 ×10⁻⁶ cm/s | 2 | – | 0.13 µM | CC(C)(C)c1cccc(CN[C@H]2CS(=O)(=O)C[C@@H](Cc3ccc(N)c(OC(F)(F)F)c3)[C@@H]2O)c1 (racemic)
26 | 5.53 µM | 10 ×10⁻⁶ cm/s | 3 | – | 2.75 µM | CC(C)(C)c1cccc(CN[C@H]2CS(=O)(=O)C[C@@H](Cc3ccc4[nH]ccc4c3)[C@@H]2O)c1 (racemic)
27 | 0.08 µM | 6 ×10⁻⁶ cm/s | 3 | – | 0.56 µM | CC(C)(C)c1cccc(CN[C@H]2CS(=O)(=O)C[C@@H](Cc3cc(F)c4c(c3)C3(CCC3)CN4)[C@@H]2O)c1 (racemic)
28 | > 10 µM | 13 ×10⁻⁶ cm/s | 17 | – | > 10 µM | Nc1c(F)cc(C[C@@H]2CS(=O)(=O)C[C@H](N)[C@H]2O)cc1OC(C(F)(F)F)C(F)(F)F
29 | 1.15 µM | 23 ×10⁻⁶ cm/s | – | – | – | CC(C)(C)c1cccc(CN[C@H]2CS(=O)(=O)C[C@@H](Cc3cc(F)c(N)c(OC4COC4)c3)[C@@H]2O)c1
30 | 0.51 µM | 3 ×10⁻⁶ cm/s | 2 | – | 0.15 µM | CC(C)(C)c1cccc(CN[C@H]2CS(=O)(=O)C[C@@H](Cc3cc(F)c(N)c(-c4ccoc4)c3)[C@@H]2O)c1
31 | 1.74 µM | 16 ×10⁻⁶ cm/s | 3 | – | 0.094 µM | CC(C)(C)c1cccc(CN[C@H]2CS(=O)(=O)C[C@@H](Cc3cc(F)c(N)c(C4CC4)c3)[C@@H]2O)c1
32 | 1.63 µM | 30 ×10⁻⁶ cm/s | 49 | – | 0.22 µM | CCCc1n[nH]c2ccc(C[C@@H]3CS(=O)(=O)C[C@H](NCc4cccc(C(C)(C)C)c4)[C@H]3O)cc12 (racemic)
33 | 1.32 µM | 11 ×10⁻⁶ cm/s | 30 | 2.1 µM | 0.002 µM | CC(C)(O)c1cccc(CN[C@H]2CS(=O)(=O)C[C@@H](Cc3cc(F)c(N)c(OC(C(F)(F)F)C(F)(F)F)c3)[C@@H]2O)c1
34 | 1.49 µM | 2.5 ×10⁻⁶ cm/s | 7 | – | 0.12 µM | CC(C)(C)c1cccc(CN[C@H]2CS(=O)(=O)C[C@@H](Cc3ccc4[nH]cc(CC(F)(F)F)c4c3)[C@@H]2O)c1 (racemic)
35 | 1.14 µM | 9 ×10⁻⁶ cm/s | – | – | – | CO[C@@H](Cc1cc(C[C@@H]2CS(=O)(=O)C[C@H](NCc3cccc(C(C)(C)C)c3)[C@H]2O)cc(F)c1N)C(F)(F)F
36 | 1.05 µM | 13 ×10⁻⁶ cm/s | – | – | – | CC(C)(C)c1cccc(CN[C@H]2CS(=O)(=O)C[C@@H](Cc3cc(F)c(N)c(C[C@H](O)C(F)(F)F)c3)[C@@H]2O)c1
37 | 4.37 µM | 23 ×10⁻⁶ cm/s | 3 | – | 0.036 µM | CC(C)(C)c1cccc(CN[C@H]2CS(=O)(=O)C[C@@H](Cc3ccc(N)c(OCC(F)(F)F)c3)[C@@H]2O)c1
38 | 4.16 µM | 28 ×10⁻⁶ cm/s | 4 | – | – | CC(F)(F)c1cccc(CN[C@H]2CS(=O)(=O)C[C@@H](Cc3cc(F)c(N)c(Br)c3)[C@@H]2O)c1
39 | 3.71 µM | – | 4 | – | > 10 µM | CC(C)(C)O[C@H]1C[C@@H]1CN[C@H]1CS(=O)(=O)C[C@@H](Cc2cc(F)c(N)c(OC(C(F)(F)F)C(F)(F)F)c2)[C@@H]1O (mixture of isomers)
40 | 0.98 µM | 11 ×10⁻⁶ cm/s | 3 | – | 0.13 µM | CC(C)(C)c1cccc(CN[C@H]2CS(=O)(=O)C[C@@H](Cc3cc(F)c(N)c(CCC(F)(F)F)c3)[C@@H]2O)c1
41 | 0.36 µM | 2 ×10⁻⁶ cm/s | 2 | – | 0.079 µM | CC(C)(C)c1cccc(CN[C@H]2CS(=O)(=O)C[C@@H](Cc3cc(F)c(N)c(-c4ccco4)c3)[C@@H]2O)c1
42 | 3.53 µM | – | – | – | – | CC(C)(C)c1cccc(CN[C@H]2CS(=O)(=O)C[C@@H](Cc3cc(F)c4c(c3)C3(CCC(F)(F)CC3)CN4)[C@@H]2O)c1 (racemic)
43 | 0.23 µM | 11 ×10⁻⁶ cm/s | – | – | – | CCOC[C@@H](Oc1cc(C[C@@H]2CS(=O)(=O)C[C@H](NCc3cccc(C(C)(C)C)c3)[C@H]2O)cc(F)c1N)C(F)(F)F
